Measured values of several laboratories.
Each line is one published result; the experiments were not run side by side.
Observed: DPPH scavenging

`O=[N+]([O-])c1ccccc1/C=N/N=C/c1ccccc1[N+](=O)[O-]` has an IC50 of 2940 µM.
`Oc1cc(O)c2c(c1)O[C@H](c1ccc(O)c(O)c1)[C@@H](O)C2` gave an IC50 of 31.2 µM.
The IC50 of `Clc1ccc(/C=N/N=C/c2ccc(Cl)cc2)cc1` is reported as > 3000 µM.
With `O=C1O[C@H]([C@@H](O)CO)C(O)=C1O` the IC50 was 350 µM.
For `O=C1O[C@H]([C@@H](O)CO)C(O)=C1O`, the IC50 was 11.6 µM (absorbance; 30 min).
`CCN(CC)c1ccc(/C=N/c2ccccc2F)c(O)c1` gave an IC50 of 38.1 µM.
`Cc1cc(C(C)(C)C)c(O)c(C(C)(C)C)c1` has an IC50 of 69 µg/mL (absorbance; 30 min).
For `Fc1ccccc1/C=N/N=C/c1ccccc1F`, the IC50 was 2800 µM.
For `Cc1c(C)c2c(c(C)c1O)CCC(C)(C(=O)O)O2` (stereo not shown), the IC50 was 221 µM.
With `CCN(CC)c1ccc(/C=N/c2ccccc2Br)c(O)c1` the IC50 was 40.5 µM.
